Screening data: PubChem BioAssay, Broad Institute
S100A4 MyoIIA: S100A4-myosin IIA interaction inhibition; inhibition, % at 10.7 µM; AID 652163; actives 0.14% (n = 360,000); S100A4/TAMRA-MyoIIA peptide fluorescence polarization;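 active = mean inhibition of at least 70% across replicates, with every replicate also reaching that level; inconclusive = mean inhibition reaches 70% but some replicates fall short; inactive = mean inhibition below 70%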
Target sequence (P26447 whole entry, looked up): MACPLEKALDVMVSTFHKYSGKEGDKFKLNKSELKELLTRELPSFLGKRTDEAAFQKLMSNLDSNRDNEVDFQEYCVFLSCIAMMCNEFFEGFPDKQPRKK
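Material: S100A4 monomer (human). Medium: Calcium-containing HEPES buffer, pH 7.2. Probe or stimulus: labelled myosin peptide probe, 5 nM. Compound dosing: one concentration per compound. Timing: polarization read 5 min after assay mix addition, stable 5–60 min. Benchmarks: DMSO as neutral control, TFP as positive control.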
Env fusion inh: blocks HIV Env-driven cell-cell fusion. actives 1.1% (n = 360,000). HeLa-JRFL Env/CEM21 cell fusion, luciferase. inhibition, % at 12.3 µM;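 active = mean replicate inhibition score of at least 50 and every replicate individually at or above 50; inconclusive = only one of the two criteria met; inactive = mean below 50 and not all replicates reaching 50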;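 also: 0% = plate neutral controls and 100% = maraviroc near 300 nM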
Vif inh: HIV Vif inhibition. HEK293T cells, Vif self-association by quenched fluorescence, imaging, 24 h. inhibition, % at 7.49 µM. actives 0.35% (n = 340,000). AID 602346; in the data active = inhibition above about 50%, passing the limit was not always enough; inconclusive = no clear call, values can overlap the other calls; inactive = below about 31%
miR122 inh: blocks miR-122 activity in Huh7 sensor cells; AID 602342; actives 0.3% (n = 340,000); Huh7 miR-122 Renilla luciferase sensor, 48 h; neutral wells = 0, positive control = 100; activation (reporter increase), % at 12.5 µM;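 active = mean replicate activation score at least 90 and every replicate individually at or above 90; inconclusive = only one of the two criteria met; inactive = neither criterion met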;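 also: higher luciferase means less miR-122 activity so hits act as miR-122 inhibitors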
rRNA inh HTS: selective bacterial rRNA inhibition in E. coli. AID 720706. E. coli WT GFP vs humanized-ribosome RFP mutants, fluorescence, 24 h; active compounds read low; DMSO median 0, no signal -100. GFP signal change (wild-type ribosome), % (no concentration beside the values). actives 1.6% (n = 350,000);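 active = significant combined selectivity score with lowered wild-type GFP, culture density cut under 30%, mutant RFP and density less affected; inactive = any of these conditions unmet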
FN deposition inh: fibronectin deposition inhibition | AH1F fibroblasts, Alexa488-fibronectin deposition fluorescence, overnight | inhibition, % at 12.6 µM | actives 0.086% (n = 350,000) | AID 743247;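 active = mean inhibition across replicates of 30% or more, regardless of how many single replicates reach that level; inconclusive = mean under 30% yet at least half of replicates reach 30%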;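 also: positive control wells lacked labelled fibronectin entirely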
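Material: AH1F fibroblast monolayer depositing Alexa488-labelled fibronectin into matrix | Input: 10000 AH1F cells/well | Medium: DMEM plus 2% serum, read in PBS | Reagent: Alexa488-fibronectin, 24 nM final in well | Compound dosing: One dose per compound, pinned | Schedule: 1 h adhesion, overnight exposure | Measured by: Fluorescence at 485 nm excitation, 525 nm emission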
Starred values were filed as active, the others as inactive; i = inactive; ? = inconclusive; . = no result shown; [ ] = dose if it differs, or a comment. This is a sample that favours compounds with a hit; in the whole collection about 2.6% have one here.

SMILES	S100A4 MyoIIA	Env fusion inh	Vif inh	miR122 inh	rRNA inh HTS	FN deposition inh
O=S(=O)(NCCc1ccncc1)c1cc(Br)ccc1F	.	6.7	8.4	123.5*	.	2.7
CCn1c(C)nc2cc(C(=O)N/N=C/c3ccc(OC)c(O)c3)ccc21	-19.4	5.2	-5.4	.	-23.1*	-0.2
COc1ccc2c3c([nH]c2c1)[C@H](CO)N(C(=O)Nc1cccc(F)c1)CC31CN(S(=O)(=O)c2cccc(C)c2)C1	6.0	75.2*[16.7 µM]	.	.	-2.2	.
O=C(C[C@@H]1C=C[C@@H](NS(=O)(=O)c2ccccc2)[C@@H](CO)O1)N1CCC(Cc2ccccc2)CC1	-35.9	.	.	.	-3.0	.
NC(=O)C1CCN(C2=C(NS(=O)(=O)c3ccc(Cl)cc3)C(=O)c3ccccc3C2=O)CC1	3.5	-3.6	-0.9	.	-21.1*	-0.1
COc1ccc(NC(=S)N=Nc2c(O)[nH]c3ccccc23)cc1	1.8	4.9	6.0	0.5	-47.2*	6.8
COCC#Cc1cnc2c(c1)C(=O)N([C@H](C)CO)C[C@@H](C)[C@@H](CN(C)C(=O)CN1CCOCC1)O2	-6.4	2.4[16.7 µM]	.	-6.6[16.7 µM]	3.8	-7.4
CC1(C)Cc2ccccc2-c2nnc(SCc3ccccc3)n21	-1.9	.	-4.4	-7.1	-35.5	.
COCC(=O)Nc1ccc2c(c1)C(=O)N(C)C[C@@H](OC)[C@@H](C)CN(Cc1cc(F)ccc1F)[C@H](C)CO2	6.1	9.5[16.7 µM]	.	.	-5.7	-14.9
C/C(=N\NC(=O)COc1ccccc1-c1ccccc1)c1cccnc1	-1.1	6.0	6.0	.	-39.6*	-3.1
Cc1ccc(S(=O)(=O)Nc2nc3ccccc3nc2Nc2cccc(S(=O)(=O)N3CCCC3)c2)cc1	-1.6	38.0	-22.3	.	11.3	-14.3
Cc1cc2c(nc1C)CCCN2Cc1ccc(Br)cc1	-7.3	25.2	.	.	5.3	-5.1
CCOC(=O)c1ccc[n+](CC(=O)Nc2cc(C(F)(F)F)ccc2Cl)c1	-3.1	2.2	52.9*	.	8.9	11.8
CNC[C@@H]1OCCCC[C@H](C)Oc2ccc(NS(C)(=O)=O)cc2C(=O)N([C@@H](C)CO)C[C@@H]1C	88.7*	23.9[16.7 µM]	.	19.6[16.7 µM]	5.6	.
CC(C)NC(=O)Nc1cccc2c1O[C@@H](CN(C)Cc1ccc3c(c1)OCO3)[C@H](C)CN([C@H](C)CO)C2=O	-11.3	.	.	.	-4.5	3.6
CCOC(=O)c1[nH]c(C)c(C(=O)Nc2cc(OC)ccc2OC)c1C	.	-92.8	53.9*	.	.	.
CCOC(=O)CSc1nc2cc(S(=O)(=O)N3CCOCC3)ccc2n1CC	-3.2	0.0	1.6	-0.2	-4.7	-2.6
Oc1ccc2ccccc2c1CNc1ccccc1	17.0	i	?	0.2	-13.4*	.
COc1ccccc1S(=O)(=O)N[C@H]1CC[C@@H](CC(=O)N2CCN(C)CC2)O[C@H]1CO	10.0	57.0*[16.7 µM]	.	-9.5[16.7 µM]	1.6	7.5
COC(=O)[C@]12CCCCC=C1N(Cc1ccco1)C(=O)[C@H](CC(=O)NCCc1ccccc1OC)C2	1.0	91.9*	.	.	-4.4	-2.2
O=C(OCc1c(-c2ccccc2)ncc2ccccc12)c1cccs1	-7.0	12.8	-4.7	.	-20.6*	1.7
Cc1cc(C)c(NC(=O)CNC(=O)COC(=O)/C=C/c2cccs2)c(C)c1	83.8*	.	-11.7	-6.3	9.9	5.2
Oc1ccccc1-c1nnc(SCCN2CCOCC2)n1Cc1ccccc1	.	-1.3	24.2	240.7*	.	7.7
Nc1ncnc2c1ncn2[C@@H]1O[C@H](COP(=O)(O)O)[C@@H](O)[C@H]1O	0.9	9.4	106.1*	8.5	.	3.5
CN(C)Cc1cn(CC[C@@H]2CC[C@H](NC(=O)Cc3cccnc3)[C@H](CO)O2)nn1	-2.4	-6.4[16.7 µM]	.	.	1.5	-11.8
SMILES	S100A4 MyoIIA	Env fusion inh	Vif inh	miR122 inh	rRNA inh HTS	FN deposition inh
Cc1nc(S/C(=C/c2ccc(-c3ccc(Cl)cc3)o2)C(=O)O)n[nH]1	.	.	-35.7	.	.	.
Oc1cccc(NC(=S)N=Nc2c(O)[nH]c3ccc(Br)cc23)c1	-11.5	13.7	-0.3	-1.4	-37.2*	2.7
C[C@@H]1CN([C@@H](C)CO)C(=O)Cc2cc(NC(=O)Nc3ccc(C(F)(F)F)cc3)ccc2O[C@@H]1CN(C)Cc1ccc(C(F)(F)F)cc1	-0.2	-2.9[16.7 µM]	.	5.4[16.7 µM]	1.0	.
COc1ccc(C)cc1N(C(=O)c1ccc(C#N)cc1)C1=NC(C)(C)CS1	-2.1	8.9	5.4	0.9	9.6	0.6
Cc1ccc(S(=O)(=O)N[C@@H]2C=C[C@H](CC(=O)N3CCC(Cc4ccccc4)CC3)O[C@@H]2CO)cc1	9.2	5.0[16.7 µM]	.	-8.5[16.7 µM]	0.2	.
CCS(=O)(=O)N1CCC2(CC1)CN(C(=O)Nc1c(C)noc1C)[C@@H](CO)c1[nH]c3cc(OC)ccc3c12	-0.6	.	.	.	2.2	.
O=C(CCc1c[nH]c2ccccc12)Nc1ccc(Nc2cccnc2)cc1	-13.3	0.9	.	.	-30.3*	3.4
C[C@@H]1CN([C@@H](C)CO)C(=O)c2cc(NC(=O)Cc3ccccc3)ccc2O[C@@H](C)CCCCO[C@@H]1CN(C)Cc1ccc(C(F)(F)F)cc1	-18.1	30.6[16.7 µM]	.	-23.8[16.7 µM]	3.6	.
O=C(O)c1ccc(NS(=O)(=O)c2cccc(C(=O)Nc3ccc(Br)cc3)c2)cc1	-5.2	1.8	2.4	-5.7	-27.2*	0.3
C/C(=N\NC(=O)c1cc(C)nc2ccccc12)c1ccccn1	-4.6	61.2*	4.3	.	-24.4*	6.7
O=C(Cn1c2[n+](c3ccc(C(F)(F)F)cc31)CCCCC2)c1cccc([N+](=O)[O-])c1	-17.4	17.6	-1.6	12.7	3.8	-11.6
C/C=C/c1cnc2c(c1)C(=O)N([C@H](C)CO)C[C@H](C)[C@@H](CN(C)C(=O)C1CC1)O2	.	7.1[16.7 µM]	.	0.7[16.7 µM]	5.0	.
NC(=O)CC(NC(=O)c1ccccc1)c1ccc(N2CCC(Cc3ccccc3)CC2)c([N+](=O)[O-])c1 (stereo unspecified)	-1.5	86.5*	-22.6	-4.1	8.2	0.3
Cn1c(N)c(C(=O)COC(=O)c2ccc(Cl)c(S(=O)(=O)N3CCCC3)c2)c(=O)n(C)c1=O	-2.6	28.2	2.1	-7.0	-25.9*	-9.4
O=C(c1cccnc1)N1C[C@H]2[C@@H](c3ccccc31)[C@H](CO)N2CC1CCCC1	2.3	.	.	10.0[16.7 µM]	-4.3	32.2*
O=C(Nc1ccccc1)N1CCN(c2nc(-c3ccccc3)ns2)CC1	0.1	4.6	4.8	.	-30.4*	-7.0
